CHOP UPR activ = activators of apoptotic CHOP UPR arm, primary screen, cell-based, CHO-CHOP luciferase reporter, luminescence, uHTS; 330,000 compounds, 0.34% hits; AID 449763, 2010; UPR activation; percent of tunicamycin response over DMSO baseline; activation, % at 10 µM;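 active = at 10 µM dose, activation of 40% or more, normalized to positive control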;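 also: 100% = tunicamycin at 10 µg/mL and 0% = DMSO alone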
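Assay system: CHO cells with stable CHOP pathway luciferase reporter; Buffer or medium: F12 plus 10% serum; Times: 16-18 h cell attachment, then 6 h compound exposure, 37 °C; Signal: luciferase luminescence; Read-out basis: percent activation relative to tunicamycin control; Control set: tunicamycin high control, DMSO low control.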
XBP1 UPR activ = activators of adaptive XBP1 UPR arm, primary screen, cell-based, CHO-XBP1 luciferase reporter, luminescence, uHTS. activation, % at 20 µM. 330,000 compounds, 0.33% hits. IRE1-XBP1 UPR activation; percent of tunicamycin response, DMSO as zero;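 active = versus positive control, 20 µM dose yields 30% or more activation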;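 also: 100% = tunicamycin at 10 µg/mL and 0% = DMSO only wells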
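Material: IRE1-XBP1 luciferase reporter CHO line / Quantity: one thousand reporter cells per well / Buffer or medium: F12 with 10% serum / Compound: 20 µM single concentration, DMSO 1% / Times: 6 h treatment, 37 °C / Detection: Steady-Glo luciferase glow luminescence, 10 min after reagent addition / Benchmarks: tunicamycin high, DMSO low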
B2AR ag = beta2AR agonists driving receptor internalization, primary screen, cell-based, FAP fluorogen, flow cytometry; 340,000 compounds, 0.43% hits; response, % (concentration not given with the values); Beta-2 adrenergic receptor (Homo sapiens), P07550; Am2.2-beta2AR cells;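 active = response above a set limit, near 3 SD of response in nonfluorescent compounds, cut at about 42% in these data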
Target sequence (P07550 whole entry, looked up): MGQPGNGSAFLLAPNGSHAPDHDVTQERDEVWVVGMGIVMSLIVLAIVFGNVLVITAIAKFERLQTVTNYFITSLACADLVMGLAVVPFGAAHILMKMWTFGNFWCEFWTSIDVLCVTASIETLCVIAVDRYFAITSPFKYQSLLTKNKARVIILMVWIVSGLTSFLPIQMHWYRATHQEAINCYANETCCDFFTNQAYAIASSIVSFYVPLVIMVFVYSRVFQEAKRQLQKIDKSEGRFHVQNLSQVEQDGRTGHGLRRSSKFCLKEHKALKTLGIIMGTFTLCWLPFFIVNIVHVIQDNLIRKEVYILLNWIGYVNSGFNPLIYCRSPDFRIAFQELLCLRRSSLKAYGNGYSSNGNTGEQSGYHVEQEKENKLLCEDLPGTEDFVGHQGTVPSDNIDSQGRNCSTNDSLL
T cell modulator = modulators of CD8 T cell-vesicle binding, primary screen, mouse 2C CD8+ T cells, flow cytometry; response (vesicle binding), % at 7 µM; 2C CD8+ T cell-vesicle binding; stronger effect = lower value; 330,000 compounds, 0.068% hits;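 active = response, share of CD8 T cells binding vesicles, and their 90th percentile fluorescence all below set limits, cut at about 80% in these data, passing the limit was not always enough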;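 also: values below 100% mean blocked vesicle binding to the CD8+ T cells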
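Material: 2C TCR transgenic mouse naive CD8+ T cells, MACS-purified. Also added: QL9-charged Drosophila Ld/ICAM-1/B7-1 vesicles. Timing: binding 1.5 h at 37 °C. Measured by: high-throughput flow cytometry with anti-B7-1 and anti-CD8 staining. Read-out: percent CD8+ FL2 mean versus row control. Controls: Unloaded micro-vesicles (low), QL9 vesicles with 0.7% DMSO (high).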
* marks the source's active call; other numbers are inactive results; i = inactive; / = not tested or not shown; ! = not active in a repeat. In the library only some 1% were active in any assay of this set; here they are far more common.

SMILES | CHOP UPR activ | XBP1 UPR activ | B2AR ag | T cell modulator
Cc1nc2ccccc2c2oc(C(=O)N3CCN(c4ccc([N+](=O)[O-])cc4)CC3)cc12 | -2 | -8 | 51* | i
OCCN1CCN(c2ncnc3c2sc2nc(N4CCOCC4)c4c(c23)CCC4)CC1 | -3 | 6 | 18 | 67
CCC(C(=O)NCc1ccco1)N(Cc1cccs1)C(=O)CNS(=O)(=O)c1ccccc1 (stereo unspecified) | 0 | -3 | -3 | i
C/C(=N\NC(=S)NCc1ccccc1)c1ccc(Cl)s1 | -1 | 2 | 0 | 152
CCCCCCC[C@@H](C/C=C/CCC(=O)N(C)C/C(=C/Cl)C/C(=C\C(=O)N1CC(OC)=CC1=O)OC)OC | 12 | -3 | 93* | i
O=C1c2cccc3cccc(c23)C(=O)N1CC1CCN(CC(O)COc2ccc3ccccc3c2)CC1 (stereo unspecified) | 0 | 2 | 82* | i
CC(C)CC1C(C#N)=C(N)Oc2n[nH]c(-c3ccccc3)c21 (stereo unspecified) | 0 | -1 | -5 | 44*
Cc1cc(=O)cc(C)n1-c1ccccc1N | -3 | -1 | 45* | 429
Cc1cc(Cl)ccc1OC(C)C(=O)NN1C(=O)c2ccccc2C1=O (stereo unspecified) | -1 | -2 | -6 | 177
C=CCn1c(=O)c2ccccc2n2c(SCC(=O)/C(C#N)=C(\C)N)nnc12 | 2 | 4 | 65*! | 337
CCOC(=O)C1C(=O)C=C(c2ccccc2)CC1c1ccccc1 (stereo unspecified) | / | / | -6 | /
COc1ccc(NC(=O)/C(Cl)=C(/Cl)S(=O)(=O)Cc2ccc(C)cc2)cn1 | / | / | 62* | /
O=C1Nc2ccccc2/C1=N/N=C/c1ccc(-c2ccc([N+](=O)[O-])cc2)o1 | / | / | 43* | /
CCN(CC(=O)Nc1ccc(OC)cc1)CC(=O)Nc1ccc2c(c1)OCO2 | 0 | -2 | -17 | 435
Nc1nc(-c2ccccn2)nc(N)c1Cc1ccc(Cl)cc1Cl | 34 | 43* | -9 | 371
O=C(Oc1ccc(-c2nnco2)cc1)N1CCCCC1 | 1 | 0 | -8 | 76*
COc1ccc(NC(=O)/C(Cl)=C(/Cl)S(=O)Cc2ccccc2Cl)cn1 (stereo unspecified) | -11 | -7 | 58* | /
CCCSc1nc(C)c(C(C)=O)cc1C#N | -3 | -1 | -1 | 367
COc1ccc(NC(=O)C(=O)NCC(c2ccco2)N2CCc3ccccc32)cc1 (stereo unspecified) | 0 | 3 | -5 | 203
CCc1ccc(Nc2n[n+](-c3ccccc3)c(-c3c(Cl)cccc3Cl)s2)cc1 | 14 | 10 | 80* | 172
COc1ccc(OC)c2c1C(=O)C(Cl)=C(Cl)C2=O | -8 | -11 | 97* | 255
O=C(N/C(=C/c1ccc(Cl)cc1)c1nc2ccccc2[nH]1)c1ccco1 | 2 | -1 | -2 | 233
Cc1ccc(N2CC(C(=O)NCc3n[nH]c(=O)c4ccccc34)CC2=O)cc1C (stereo unspecified) | 0 | 0 | 4 | 171
COc1ccccc1-c1cc(C(F)(F)F)nc(N2CCCC2)n1 | -1 | 1 | 4 | 250
Cn1nccc1C(=O)OCC(=O)Nc1cccc(Cl)c1 | 0 | -1 | -3 | 311
SMILES | CHOP UPR activ | XBP1 UPR activ | B2AR ag | T cell modulator
COc1ccc(OCC(=O)Nc2cc(-c3nn4c(C)nnc4s3)ccc2C)cc1 | -1 | 3 | 70* | 161
O=C(CSc1nnc(Cn2cnc3ccccc32)o1)Nc1cccc2ccccc12 | 2 | 3 | 1 | 486
C=CCNc1nc(S(=O)Cc2ccc(C)cc2)nc2c1CCCC2 (stereo unspecified) | 0 | -2 | 53* | 199
CCCc1nc2oc3ccccc3c(=O)c2c(=O)n1-c1ccccc1 | 3 | 0 | -9 | 260
O=C(Nc1ccc(N2CCCC2)cc1)C(Cl)c1ccccc1 (stereo unspecified) | 6 | -1 | 76* | 180
COc1ccc(S(=O)(=O)N2CCCCC2)cc1C(=O)N1CCCC1 | 1 | -4 | 1 | 0.0*
CSc1nncc(/C(C)=N\Nc2ccccc2C)n1 | 6 | 5 | 48* | 162
O=S(=O)(c1ccc(Br)cc1Cl)N1CCN(CCO)CC1 | -2 | 1 | -7 | 194
COc1ccc2c(c1)/C(=C\c1cccc(/C=C3/C(=O)Nc4ccc(OC)cc43)n1)C(=O)N2 | / | / | 93* | /
S=C1SCN(Cc2ccccc2)CN1Cc1ccccc1 | 2 | -4 | 0 | /
CC(C)N(C(=O)c1ccc(C(=O)Nc2ccc([N+](=O)[O-])cc2)cc1)C(C)C | 0 | -3 | 2 | 606
C[C@H]1CN=C(N(C)C)N1CCCCc1ccccc1 | 0 | -1 | -1 | 335
COc1ccc2cc(C(=O)N3CCCCCC3)sc(=O)c2c1OC | 2 | 0 | 0 | 160
O=C1C=CC(=O)c2c(O)c(N3CCN(CCOCCO)CC3)c(Br)c(O)c21 | / | / | 66* | /
O=c1c2c(-c3ccccc3)csc2nc2c3ccccc3c(NCCN3CCOCC3)nn12 | / | / | 107* | /
O=C(CCl)N=c1sccn1Cc1cccc2ccccc12 | / | / | 50* | /
C#CCOCCOCCOCCNc1nc(N2CCN(C(=O)CCCCCCCCCCNC(=O)[C@H](CCCCN)n3cc(CCO)nn3)CC2)nc(N2CCN(C(=O)CCCCCCCCCCNC(=O)[C@@H]([C@H](C)O)n3cc(C)nn3)CC2)n1 | 1 | 1 | 87* | 380
CC(Oc1cc2oc(=O)c3c(c2cc1Cl)CCC3)C(=O)NCCN1CCOCC1 (stereo unspecified) | 0 | 0 | -11 | 314
CCOC(=O)C1=C(O)/C(=C/c2ccc(CNC(=O)C(=O)Nc3ccc(C)cc3)o2)N=C1C | -3 | -2 | 75* | 152
O=C(N/C(=C\c1cccc(Br)c1)C(=O)N1CCCCC1)c1ccco1 | -1 | -4 | -6 | 266
CC(C)(C)c1ccc(/C=N/N2C(=O)CSC2=S)cc1 | -1 | -7 | 65* | 168
CCOC(=O)c1c(-c2ccccc2)oc2ccc(O)c(CN(C)C)c12 | -1 | 0 | 25 | 268
N#C/C(=C\c1cccc(NC(=O)c2ccccc2Cl)c1)C(=O)NCCc1ccccc1 | 1 | 3 | 43* | 264
COc1cccc(OC)c1-c1nnc(-c2cn(C)c3ccccc23)o1 | 0 | 1 | 20 | 33*
CC1c2[nH]c3ccccc3c2CCN1C(=O)Nc1ccccc1 (stereo unspecified) | 0 | -4 | -13 | 189
COc1cccc2sc(Nc3nnc(-c4ccccc4Cl)o3)nc12 | 6 | 5 | 7 | 449
